Hits are enriched below; roughly 2.9% of the tested compounds scored in any of these assays.
bCat nuc transl: modulators of beta-catenin nuclear translocation; HeLa beta-catenin nuclear translocation, immunofluorescence imaging; nuclear translocation activity, % at 5 µM; 0.3% of 190,000 active; AID 1665;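 active means nuclear translocation activity above 50% at 5 µM, with a well cell count of 50 or more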;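 further: per-cell ratio of nuclear to cytoplasmic median beta-catenin stain intensity; plate controls were DMSO negative control for no effect and GSK-3 inhibitor IX positive control for full effect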
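Test system: human HeLa cells, native beta-catenin. Compound dosing: 5 µM primary single dose, 0.1% DMSO, 0.02–20 µM confirmation series. Incubation: compound exposure 24 h at 37°C. Detection: beta-catenin immunostaining with DAPI counterstain, 20x imaging, 6 fields/well. Read-out basis: Nuclear/cytoplasmic beta-catenin signal ratio, % activation.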
MT stabilizer: microtubule stabilizers in HeLa cells. % tubulin-high responders, % at 10 µM. 0.83% of 200,000 active. HeLa tubulin immunostaining HCS, 24 h; share of cells brighter than vehicle mean+2SD. AID 2205;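 active means plate Z-score above 3 for both tubulin-high and condensed-nucleus cell shares, with cell loss under 80%, at 10 µM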;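 further: anti alpha tubulin signal scored within the nucleus-defined area of each cell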
Autophagy HCS: alters autophagy in cells. MEF GFP-LC3 puncta imaging; test concentration mostly 10 µM. calls only at 10 µM (by protocol). 0.98% of 190,000 active. AID 463193;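 active means percentage of spot-positive cells more than 3 SD above its plate mean, without a fluorescence outlier flag or 80% toxicity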;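 further: spot-positive cell cutoff set from DMSO-treated cells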
Wee1 degr inh: blocks degradation of human Wee1 kinase | reporter increase, % at 5 µM | HeLa Luc-Wee1K328M stability, luciferase luminescence; 100% = proteasome inhibitor MG132 effect | P30291 | 1.2% of 220,000 active;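 active means activation above the mean of all tested compounds plus 3 SD, set per screening run, cut at about 8.8% in these data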;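 further: cells exposed to compound for 20 h before luminescence read; 0% = DMSO alone and 100% = MG132 at 30 µM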
Target sequence (P30291 whole entry K328M): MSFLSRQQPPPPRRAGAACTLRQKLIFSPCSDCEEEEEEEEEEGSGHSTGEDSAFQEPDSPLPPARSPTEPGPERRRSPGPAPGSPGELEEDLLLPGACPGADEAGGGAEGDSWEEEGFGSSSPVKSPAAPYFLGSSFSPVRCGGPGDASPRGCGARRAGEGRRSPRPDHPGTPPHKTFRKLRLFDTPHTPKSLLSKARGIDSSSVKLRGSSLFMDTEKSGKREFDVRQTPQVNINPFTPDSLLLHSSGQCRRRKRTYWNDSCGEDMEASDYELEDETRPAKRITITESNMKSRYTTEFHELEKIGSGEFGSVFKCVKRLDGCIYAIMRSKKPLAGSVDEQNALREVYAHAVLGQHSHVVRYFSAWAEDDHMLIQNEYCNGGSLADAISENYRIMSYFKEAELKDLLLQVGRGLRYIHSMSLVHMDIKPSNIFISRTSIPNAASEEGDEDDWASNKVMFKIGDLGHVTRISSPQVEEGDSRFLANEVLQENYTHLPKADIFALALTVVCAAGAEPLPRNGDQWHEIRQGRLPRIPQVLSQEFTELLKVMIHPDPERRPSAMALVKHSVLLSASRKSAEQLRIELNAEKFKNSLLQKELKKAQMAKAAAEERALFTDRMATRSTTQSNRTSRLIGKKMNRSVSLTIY
Insulin prom up: MIN6 insulin promoter up-regulation; MIN6 insulin promoter-GFP reporter, high-content imaging; active compounds read high; z-score at 5 µM; 0.3% of 190,000 active;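 active means z-score above 3 at 5 µM with at least 500 cells counted in the well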
Wee1 degr conf: confirmation of human Wee1 degradation inhibitors. HeLa Luc-Wee1K328M degradation, luminescence; vehicle 0%, proteasome-blocked wells 100%. shares compounds with Wee1 degr inh. 4% of 1,100 active. activation, % at 5 µM; in the data active means activation above about 8.9%
An asterisk follows results filed as active; i = inactive; nt = no result given.

SMILES	bCat nuc transl	MT stabilizer	Autophagy HCS	Wee1 degr inh	Insulin prom up	Wee1 degr conf
COc1cc(/C=C(\C#N)C(=O)NCC2CCCO2)ccc1OCCC(C)C (stereo not given)	0	nt	nt	1	0.47	nt
CCS(=O)(=O)Nc1cccc(-c2nc3cccnc3s2)c1	0	nt	nt	12*	-0.77	0
CCOc1ccc(CC(=O)NNC(=S)NC)cc1	-1	nt	nt	14*	0.07	-3
Cn1c(=O)c2c(nc(NCCO)n2C)n(C)c1=O	1	3	i	3	0.9	nt
Cc1ccc(NC(=S)NNC(=O)Nc2ccccc2)cc1	0	8	i	14*	0.31	4
CCCN(CC1CC1)C(=O)CSc1nnc(-c2cc(-c3cccs3)nc3ccccc23)o1	0	2	i	19*	nt	-2
CCOc1cccc(N(C(=O)Cc2cccs2)C(C(=O)NC2CCCCC2)c2cccn2C)c1 (stereo not given)	-2	4	i	11*	nt	9.6*
COc1ccccc1NC(=O)OCC#CCOC(=O)Nc1ccccc1OC	0	nt	nt	0	-0.21	nt
Cc1ccc(N=C2NC(=O)/C(=C/C=C/c3ccco3)S2)cc1	6	2	i	1	-0.03	nt
CCCOc1ccc(C(C)=O)cc1CN1CCOCC1	3	3	i	12*	-0.28	-1
CN(Cc1c(F)cccc1Cl)c1ccc(S(=O)(=O)N2CCOCC2)cn1	-2	2	i	12*	-0.85	3
CCOc1cc(N2CCOCC2)c(OCC)cc1NC(=O)COC(=O)c1cc(C)cc(C)c1	0	2	i	-3	0.04	nt
CCOC(=O)C1=C(C)Nc2ccc(C)cc2S1	0	3	i	-2	0.31	nt
CC1CCCC(NC(=O)CSc2ccc(F)cc2)C1C (stereo not given)	0	2	i	-5	0.94	nt
O=C(CCSCc1ccccc1F)NCc1cccs1	0	2	i	11*	-0.1	0
Cc1ccc(O)c(NC(=O)c2cc([N+](=O)[O-])ccc2Cl)c1	0	4	i	11*	1.9	4
Cc1ccc(/C=C/C(=O)OCc2nc(N)nc(Nc3ccccc3C)n2)o1	-4	1	i	13*	0.05	-2
O=C(N/N=C/c1cn(-c2ccccc2)nc1-c1cccs1)c1ccncc1	-2	5	i	-3	-0.26	nt
COC(=O)Cn1c(=O)c(C)nc2ccccc21	-1	4	i	13*	0.53	-4
CCNCc1ccc(OCc2ccccc2F)c(OC)c1	-5	6	i	2	0.75	nt
CN(C)S(=O)(=O)Nc1cc(F)cc(F)c1	0	3	i	1	nt	nt
CC(C)NC(=O)NC(=O)COC(=O)C1(C)CC1(Cl)Cl (stereo not given)	-1	4	i	0	-0.12	nt
Cc1ccc(NC(=O)c2cncc(Br)c2)c(O)c1	1	4	i	12*	0.04	1
O=C(CS(=O)CC(=O)N(CC(=O)NC1CCCC1)c1ccc2c(c1)OCCO2)Nc1ccc(F)cc1 (stereo not given)	nt	2	i	7	nt	nt
COc1ccc(-c2noc(CSc3nc(-c4ccccc4)cc(=O)[nH]3)n2)cc1OC	-3	4	i	14*	1.6	0
COc1cc(NC(C)=O)ccc1-c1cc2ccccc2oc1=O	1	1	i	15*	0.7	0
Nc1[nH]n(-c2ccccc2)c(=O)c1N=Nc1ccc2c(c1)OCO2	1	nt	nt	12*	-0.58	-2
CC(C)/C=N/Nc1nc2c(c(=O)n(C)c(=O)n2C)n1C	-1	nt	nt	12*	0.2	0
O=C(NCc1cccs1)c1ccccc1	nt	2	i	-1	nt	nt
Cc1cc2c(c(Sc3ccccc3)n1)C(=O)OC2	nt	7	i	-2	0.39	nt
